What was measured:
Format in all cases: functional, cell-based
[1] = system: Bel-7402; assay: Cytotoxicity against human Bel7402 cells after 72 hrs by MTT assay; conditions: Bel-7402, 72 h
In short: (§1)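 Cells kept in RPMI 1640 with 10% (v/v) FBS and plated in 96-well plates. Test compounds added at dilutions of 10^-3-10² µmol/L, then incubated 72 h at 37 °C under 5% CO₂. Survival read by MTT. IC50 taken as the concentration (µmol/L) giving 50% inhibition of cell growth.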

[2] = system: BGC-823; assay: Cytotoxicity against human BGC823 cells after 72 hrs by MTT assay; conditions: BGC-823, 72 h; in short: as §1
[3] = system: HeLa; assay: Cytotoxicity against human HeLa cells after 72 hrs by MTT assay; in short: as §1

| Structure (SMILES) | IC50 [1] [nM] | IC50 [2] [nM] | IC50 [3] [nM] |
| --- | --- | --- | --- |
| C[C@]12CC[C@H](O)C[C@H]1CC[C@@H]1[C@@H]2C[C@@H](O)[C@]2(C)[C@@H](c3ccc(=O)oc3)CC[C@]12O | 26 | 31 | 7.6 |
| C[C@]12CC[C@H](O)C[C@H]1C[C@H](O)[C@@H]1[C@@H]2C[C@H](O)[C@]2(C)[C@@H](c3ccc(=O)oc3)CC[C@]12O | 2900 | 5300 | 60 |
| C[C@]12CC[C@H](O)C[C@H]1CC[C@@H]1[C@@H]2CC[C@]2(C)[C@@H](c3ccc(=O)oc3)CC[C@]12O [BUFALIN] | 7 | 45 | 28 |
| C[C@]12CC[C@H](O)C[C@H]1CC[C@@H]1[C@@H]2C[C@H](O)[C@]2(C)[C@@H](c3ccc(=O)oc3)CC[C@]12O | 410 | 420 | 60 |
| C[C@]12CC[C@H](O)C[C@@]1(O)C[C@H](O)[C@@H]1[C@@H]2CC[C@]2(C)[C@@H](c3ccc(=O)oc3)CC[C@]12O |  |  | 22 |
